Measured values collected from several papers.
Protocols differ between the studies behind these lines.
SLC22A1: Solute carrier family 22 member 1 (SLC22A1, Homo sapiens, UniProt O15245)

SMILES	target or system	assay	system	setting	endpoint	result
CCCCOC(=O)N1CCN(C(=O)[C@H](CP(=O)(O)O)NC(=O)c2cc(N3CC[C@H](OC)C3)nc(-c3ccccc3)n2)CC1			human, plasma	subcutaneous, 16 mg, 24 h, single dose	concentration	2.1 ng/mL
C=CCn1c(=O)c2cnc(Nc3ccc(N4CCN(C)CC4)cc3)nc2n1-c1cccc(C(C)(C)O)n1			human, plasma	oral, 200 mg, 8 h, single dose	concentration	300 nM
COc1ccc(-c2cc(=O)c3c(OC)cc(OC)c(-c4c(OC)cc(OC)c5c(=O)cc(-c6ccc(OC)cc6)oc45)c3o2)cc1	HS27	cell growth or viability, MTT		24 h	CC50	> 200 µM
C=C[C@H]1C[N@@]2CC[C@H]1C[C@@H]2[C@@H](O)c1ccnc2ccc(OC)cc12	SLC22A1	transporter uptake, inhibitor	MDCK-II	100 µM, 5 min	inhibition	77%
CC(C)CCN1C[C@H]2CC[C@@H]3[C@]4(C)COC(C)(C)O[C@@H]4CC[C@@]3(C)[C@@H]2C[C@@H]1C1=CCOC1=O	MRC5	cell growth or viability, ATP luminescence		25 µM, 72 h	cell death	11.7%
COc1cc(OC)c2c(=O)cc(-c3cccc(Br)c3)oc2c1	HS27	cell growth or viability, MTT		24 h	CC50	128 µM
O=C(O)CSc1nnc(Br)n1-c1ccc(C2CC2)c2ccccc12	SLC22A1	transporter uptake, inhibitor	MDCK-II	30 µM, 5 min	inhibition	58%
Oc1c(-n2ccnn2)cnn1-c1cc(N2CCOCC2)ncn1			female monkey, plasma	oral, 1 mg/kg	bioavailability	61%
CC(=O)OC[C@@]1(C)[C@H]2CC[C@@H]3CN(CC(C)C)[C@@H](C4=CCOC4=O)C[C@H]3[C@]2(C)CC[C@H]1OC(C)=O	MRC5	cell growth or viability, ATP luminescence		25 µM, 72 h	cell death	20.7%
COc1cc(OC)c2c(=O)cc(-c3ccc(Br)cc3)oc2c1-c1c(OC)cc(OC)c2c(=O)cc(-c3ccc(Br)cc3)oc12	HS27	cell growth or viability, MTT		24 h	CC50	> 200 µM
C[C@@]12COCO[C@@H]1CC[C@]1(C)[C@@H]2CC[C@@H]2CN(Cc3ccccc3)[C@@H](C3=CCOC3=O)C[C@H]21	MRC5	cell growth or viability, ATP luminescence		25 µM, 72 h	cell death	-1.2%
COc1ccc(-c2cc(=O)c3c(OC)cc(OC)cc3o2)cc1	HS27	cell growth or viability, MTT		24 h	CC50	> 200 µM
